Data published in ChEMBL document CHEMBL1141184, “Synthesis and biological study of a new series of 4'-demethylepipodophyllotoxin derivatives” (J Med Chem, 2005).

Tests used:
Mus musculus [1] = organism: Mus musculus; assay: Percent median survival time to that of control in mice on day 1; format: functional
Summary of the method: (§1)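 B6D2F1 mice inoculated ip with 10^6 P388 cells (day 0), single iv dose on day 1. MTD = highest dose without toxic death and/or >20% weight loss. T/C (%) = median survival time treated/control ×100.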

Mus musculus [2] = organism: Mus musculus; assay: Percent median survival time to that of control in mice on days 14,21 and 28; format: functional
Summary of the method: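 BALB/c nude mice given 10^6 A549 cells orthotopically into left pleural space under anaesthesia; iv treatment on days 14, 21 and 28 after implantation. MTD = dose without toxic death and/or >20% weight loss; T/C (%) = median survival time treated/control ×100.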

[3] = molecular target: DNA topoisomerase 2-alpha (Homo sapiens) (UniProt P11388); assay: Inhibition of human DNA topoisomerase II alpha as percent linear DNA after treatment with 20 uM
Chain of DNA topoisomerase 2-alpha (Homo sapiens) (P11388 whole entry): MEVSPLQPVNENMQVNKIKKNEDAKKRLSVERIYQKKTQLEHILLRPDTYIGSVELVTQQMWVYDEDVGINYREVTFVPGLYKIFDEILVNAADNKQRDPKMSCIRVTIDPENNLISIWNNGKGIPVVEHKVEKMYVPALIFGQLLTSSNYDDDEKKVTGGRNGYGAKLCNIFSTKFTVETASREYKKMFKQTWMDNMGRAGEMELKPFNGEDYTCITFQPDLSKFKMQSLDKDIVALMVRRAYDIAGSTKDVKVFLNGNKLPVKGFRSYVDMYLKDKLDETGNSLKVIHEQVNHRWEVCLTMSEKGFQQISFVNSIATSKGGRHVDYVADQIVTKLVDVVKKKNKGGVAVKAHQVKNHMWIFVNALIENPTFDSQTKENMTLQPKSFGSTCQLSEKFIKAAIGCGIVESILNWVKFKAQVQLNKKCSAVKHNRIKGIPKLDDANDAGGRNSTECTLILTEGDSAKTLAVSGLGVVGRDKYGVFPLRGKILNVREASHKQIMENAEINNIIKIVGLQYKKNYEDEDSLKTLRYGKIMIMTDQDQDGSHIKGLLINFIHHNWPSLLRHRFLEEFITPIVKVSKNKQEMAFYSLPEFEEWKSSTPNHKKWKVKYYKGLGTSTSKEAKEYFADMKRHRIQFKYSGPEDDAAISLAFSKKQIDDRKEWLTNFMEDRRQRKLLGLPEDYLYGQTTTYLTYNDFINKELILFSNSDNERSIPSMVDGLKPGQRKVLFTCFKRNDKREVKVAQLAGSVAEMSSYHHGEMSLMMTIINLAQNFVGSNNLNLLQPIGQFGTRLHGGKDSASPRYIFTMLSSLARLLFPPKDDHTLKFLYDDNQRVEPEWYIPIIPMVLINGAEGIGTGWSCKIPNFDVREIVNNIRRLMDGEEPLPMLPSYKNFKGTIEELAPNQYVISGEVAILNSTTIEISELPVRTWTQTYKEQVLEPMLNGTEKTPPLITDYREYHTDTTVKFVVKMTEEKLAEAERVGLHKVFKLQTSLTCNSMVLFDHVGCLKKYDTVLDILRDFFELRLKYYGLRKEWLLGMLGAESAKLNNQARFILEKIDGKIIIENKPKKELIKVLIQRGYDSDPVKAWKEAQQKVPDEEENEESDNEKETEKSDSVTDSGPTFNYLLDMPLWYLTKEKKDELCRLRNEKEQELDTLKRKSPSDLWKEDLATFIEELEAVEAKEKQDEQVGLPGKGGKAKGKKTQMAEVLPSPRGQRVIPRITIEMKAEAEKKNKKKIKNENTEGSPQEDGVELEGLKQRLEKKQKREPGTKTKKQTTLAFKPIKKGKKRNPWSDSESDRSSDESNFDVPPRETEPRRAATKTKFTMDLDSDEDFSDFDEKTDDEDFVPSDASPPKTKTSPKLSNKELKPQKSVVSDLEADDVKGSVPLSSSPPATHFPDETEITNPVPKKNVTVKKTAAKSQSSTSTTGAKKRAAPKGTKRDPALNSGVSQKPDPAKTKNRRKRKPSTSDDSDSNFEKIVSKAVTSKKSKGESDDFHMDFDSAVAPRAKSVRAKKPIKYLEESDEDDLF

A549 = assay: Maximum tolerated dose after treatment on days 14, 21, and 28 against human A549 non-small-cell lung carcinoma
L1210 [4] = assay: Inhibition of L1210 cell proliferation in cytotoxic assay; format: functional, cell-based; details: Mus musculus
Summary of the method: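 Murine L1210 leukaemia cells (nonadherent, exponential growth) in RPMI 1640 with 10% FCS, 2 mM glutamine, 10 mM HEPES pH 7.4; 48 h exposure to serial dilutions (compounds from 5 mM DMSO stock diluted in water). MTT added for 4 h at 37 °C, formazan dissolved in DMSO, OD 540 nm; IC50 by linear regression on linear part of dose–response; triplicate.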

L1210 [5] = assay: Percentage of L1210 cells in the G2M phase after treatment with compound at 1 uM concentration expressed as cell cycle effect; format: functional, Mus musculus
Summary of the method: (§2)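 L1210 cells at 2.5×10^5 cells/mL exposed 21 h to the compound; fixed in 70% ethanol, stained 30 min at 20 °C in D-PBS with 100 µg/mL RNase A and 25 µg/mL propidium iodide; 10^4 cells per sample by flow cytometry; value is % of cells in G2M.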

P388 = assay: Maximum tolerated dose value on day 1 against mouse P388 leukemia cells; format: functional; summary of the method: as §1
L1210 [6] = assay: Percentage of L1210 cells in the G2M phase after treatment with compound at 2.5 uM concentration expressed as cell cycle effect; format: functional, Mus musculus; summary of the method: as §2
L1210 [7] = assay: Percentage of L1210 cells in the G2M phase after treatment with compound at 0.1 uM concentration expressed as cell cycle effect; format: functional, Mus musculus; summary of the method: as §2
L1210 [8] = assay: Percentage of L1210 cells in the G2M phase after treatment with compound at 10 uM concentration expressed as cell cycle effect; format: functional, Mus musculus; summary of the method: as §2
L1210 [9] = assay: Percentage of L1210 cells in the G2M phase after treatment with compound at 25 uM concentration expressed as cell cycle effect; format: functional, Mus musculus; summary of the method: as §2

Compound	percent linear DNA [3]	IC50 (L1210 [4])	also measured
COc1cc([C@@H]2c3cc4c(cc3[C@@H](OC(=O)NCCN(C)C)[C@H]3C(=O)OC[C@H]23)OCO4)cc(OC)c1O	64%	88 nM	T/C (Mus musculus [1]): 214%; T/C (Mus musculus [2]): 152%; MTD (A549): 6.25 mg/kg; Activity (L1210 [5]): 83%; MTD (P388): 12.5 mg/kg
COc1cc([C@@H]2c3cc4c(cc3[C@@H](OC(=O)NCCCN(C)C)C3COC(=O)[C@@H]32)OCO4)cc(OC)c1O (stereo not given in full)	58%	340 nM	Activity (L1210 [5]): 72%
COc1cc([C@@H]2c3cc4c(cc3[C@@H](OC(=O)N(C)CCCN)C3COC(=O)[C@@H]32)OCO4)cc(OC)c1O (stereo not given in full)	8%	240 nM	
COc1cc([C@@H]2c3cc4c(cc3[C@@H](OC(=O)N(C)CCN(C)C)C3COC(=O)[C@@H]32)OCO4)cc(OC)c1O (stereo not given in full)	27%	1700 nM	T/C (Mus musculus [1]): 182%; T/C (Mus musculus [2]): 102%; Activity (L1210 [6]): 77%; MTD (A549): 25 mg/kg; MTD (P388): 50 mg/kg
COc1cc([C@@H]2c3cc4c(cc3[C@@H](OC(=O)N(C)CCCN(C)C)[C@H]3C(=O)OC[C@H]23)OCO4)cc(OC)c1O	0%	21000 nM	
COc1cc([C@@H]2c3cc4c(cc3[C@@H](OCNCCN(C)C)C3COC(=O)[C@@H]32)OCO4)cc(OC)c1O (stereo not given in full)		27900 nM	
COc1cc([C@@H]2c3cc4c(cc3[C@@H](OC(=O)NCCN(C)C)C3COC(=O)[C@@H]32)OCO4)cc(OC)c1O (stereo not given in full)	56%	38 nM	T/C (Mus musculus [1]): 192%; T/C (Mus musculus [2]): 151%; Activity (L1210 [7]): 67%; MTD (A549): 6.25 mg/kg; MTD (P388): 6.25 mg/kg
COc1cc([C@@H]2c3cc4c(cc3[C@@H](OC(=O)NCCCN(C)C)[C@H]3C(=O)OC[C@H]23)OCO4)cc(OC)c1O	0%	1400 nM	Activity (L1210 [8]): 65%
COc1cc([C@@H]2c3cc4c(cc3[C@@H](OC(=O)N(C)CCCN(C)C)C3COC(=O)[C@@H]32)OCO4)cc(OC)c1O (stereo not given in full)	17%	960 nM	
COc1cc([C@@H]2c3cc4c(cc3[C@@H](OC(=O)NCCCN)[C@H]3C(=O)OC[C@H]23)OCO4)cc(OC)c1O	0%	4300 nM	
COc1cc([C@@H]2c3cc4c(cc3[C@@H](CCN(C)CCN(C)C)C3COC(=O)[C@@H]32)OCO4)cc(OC)c1O (stereo not given in full)	57%	600 nM	Activity (L1210 [6]): 75%
COc1cc([C@@H]2c3cc4c(cc3[C@@H](OC(=O)N(C)CCN(C)C)[C@H]3C(=O)OC[C@H]23)OCO4)cc(OC)c1O	0%	5200 nM	Activity (L1210 [9]): 77%
COc1cc([C@@H]2c3cc4c(cc3[C@@H](OC(=O)NCCCN)C3COC(=O)[C@@H]32)OCO4)cc(OC)c1O (stereo not given in full)	38%	1300 nM	
COc1cc([C@@H]2c3cc4c(cc3[C@@H](O[C@@H]3O[C@@H]5CO[C@@H](C)O[C@H]5[C@H](O)[C@H]3O)[C@H]3COC(=O)[C@H]23)OCO4)cc(OC)c1O [ETOPOSIDE]	50%		T/C (Mus musculus [1]): 233%; T/C (Mus musculus [2]): 131%; Activity (L1210 [6]): 76%; MTD (A549): 70 mg/kg; MTD (P388): 100 mg/kg
